Compound activity deposited in PubChem by Johns Hopkins Ion Channel Center.
KCNK3 block – human KCNK3 channel inhibition, primary screen. CHO-KCNK3 thallium flux, FluxOR fluorescence; stronger effect = lower value. B-score at 10 µM. 0.84% of 340,000 active. AID 602410;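 active = B-score under library mean minus 4 SD, starting fluorescence ratio at most library mean plus 5 SD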;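 note: more negative B-score means stronger inhibition of thallium flux through KCNK3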
hERG rescue – shields human hERG channel from block by proarrhythmic agents | Q12809 | CHO-hERG, FluxOR thallium flux, dofetilide IC70 present | activation (rescue from dofetilide block), less the hit threshold, % at 10 µM | 0.51% of 310,000 active | AID 1511;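 active = activation above the mean of controls blocked by dofetilide plus 5 SD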;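 note: thallium influx through hERG after potassium depolarization seen as dye fluorescence rise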
Target sequence (Q12809 whole entry, looked up): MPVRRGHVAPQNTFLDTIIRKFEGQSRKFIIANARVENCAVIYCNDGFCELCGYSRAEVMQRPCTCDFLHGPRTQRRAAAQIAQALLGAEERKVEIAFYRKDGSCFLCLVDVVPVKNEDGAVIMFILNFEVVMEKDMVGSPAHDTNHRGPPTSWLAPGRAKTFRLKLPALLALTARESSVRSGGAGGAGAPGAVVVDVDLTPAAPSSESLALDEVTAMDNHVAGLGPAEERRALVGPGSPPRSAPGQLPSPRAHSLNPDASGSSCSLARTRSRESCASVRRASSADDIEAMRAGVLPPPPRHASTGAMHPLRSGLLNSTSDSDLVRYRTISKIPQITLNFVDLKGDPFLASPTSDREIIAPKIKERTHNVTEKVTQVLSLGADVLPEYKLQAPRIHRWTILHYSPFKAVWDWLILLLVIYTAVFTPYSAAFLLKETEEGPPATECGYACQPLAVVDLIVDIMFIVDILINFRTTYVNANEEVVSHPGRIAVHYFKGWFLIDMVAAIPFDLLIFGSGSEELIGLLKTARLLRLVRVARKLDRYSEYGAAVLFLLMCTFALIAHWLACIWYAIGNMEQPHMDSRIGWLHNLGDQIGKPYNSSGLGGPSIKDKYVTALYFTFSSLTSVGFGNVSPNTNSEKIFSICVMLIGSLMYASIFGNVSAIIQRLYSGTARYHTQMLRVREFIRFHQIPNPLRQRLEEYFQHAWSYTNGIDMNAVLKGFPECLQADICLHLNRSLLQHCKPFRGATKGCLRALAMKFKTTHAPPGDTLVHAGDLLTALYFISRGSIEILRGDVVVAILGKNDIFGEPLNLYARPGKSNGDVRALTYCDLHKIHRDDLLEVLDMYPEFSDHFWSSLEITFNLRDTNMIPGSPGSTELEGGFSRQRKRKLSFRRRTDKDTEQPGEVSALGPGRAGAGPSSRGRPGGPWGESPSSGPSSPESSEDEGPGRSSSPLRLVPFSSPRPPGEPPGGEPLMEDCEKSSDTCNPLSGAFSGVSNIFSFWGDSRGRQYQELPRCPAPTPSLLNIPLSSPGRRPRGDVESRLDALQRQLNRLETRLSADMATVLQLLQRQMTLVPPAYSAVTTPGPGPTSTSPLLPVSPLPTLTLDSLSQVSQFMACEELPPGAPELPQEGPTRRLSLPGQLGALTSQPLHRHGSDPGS
KCNQ1 pot – potentiates or activates the human KCNQ1 potassium channel. CHO-K1 KCNQ1, thallium flux FluxOR fluorescence; stronger effect = higher value. B-score at 10 µM. P51787. 0.35% of 310,000 active;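 active = fluorescence ratio B-score, a plate-corrected score, at least three library SD, with initial intensity B-score within 5 SD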
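System: CHO-K1 cells stably expressing KCNQ1 / Medium: assay buffer for compound exposure, DMSO matched across wells / Reagent: thallium- and potassium-containing depolarizing buffer / Compound: one concentration, matched DMSO / Incubation: 20 min compound pretreatment at room temperature / Measured by: kinetic FluxOR fluorescence, 10 s baseline plus 110 s post-stimulus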
KCNQ1 block – inhibitors of human KCNQ1 potassium channel. P51787. B-score at 10 µM. 1.3% of 310,000 active. CHO-K1 KCNQ1, FluxOR thallium flux fluorescence; stronger effect = higher value;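 active = compounds whose thallium flux B-score, printed positive for inhibition, exceeds three library SD while starting fluorescence stays within three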;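 note: channel opened by potassium depolarization with thallium stimulus after 20 min compound exposure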
KCNK9 block – inhibitors of human KCNK9 two-pore domain potassium channel; Q9NPC2; HEK293 KCNK9, FluxOR thallium flux fluorescence; stronger effect = lower value; B-score at 10 µM; 1.2% of 310,000 active; AID 488922;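 active = ratio B-score over 3 SD below the library mean, with starting fluorescence within 5 SD of its mean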;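 note: negative B-score means less thallium flux so channel inhibition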
KCNK9 block conf – human KCNK9 inhibitor confirmation. shares compounds with KCNK9 block. inhibition, % at 10 µM. 43% of 4,900 active. AID 492992. HEK293 KCNK9 cells, FluxOR thallium flux fluorescence;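 active = thallium signal inhibited by more than 5 SD of the compound-free buffer control wells, on both duplicate plates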;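 note: 0% = assay buffer control wells without compound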
Kir2-1 spec – tests whether KCNK9 modulators also affect mouse Kir2.1 | shares compounds with KCNK9 block | Kir2.1 cells, FluxOR thallium flux fluorescence | inhibition, % at 10 µM | 4% of 4,900 active | AID 492993;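 active = thallium signal drop more than 5 SD beyond the mean of the no-compound control wells, seen in both duplicate plates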;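 note: signal is fluorescence rise after thallium addition divided by baseline fluorescence; plate controls were assay buffer only for no effect and full block by chlorpromazine control for full effect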
HEK293 Tl ctr – non-induced cell nonspecific activity of KCNK9 modulators. inhibition, % at 10 µM. non-induced KCNK9-HEK293, FluxOR thallium flux. 40% of 4,900 active. shares compounds with KCNK9 block;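 active = thallium signal drop beyond 5 SD of the untreated control mean, on both duplicate plates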;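 note: plate controls were buffer only IC0 wells for no effect and SID17386958 at its maximal inhibitory level for full effect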
* hit, by the source's call; i = inactive; x = not tested or not shown. Only some compounds are listed: those with a hit (about 3.1% of all), similar ones and a draw of the others.

SMILES	KCNK3 block	hERG rescue	KCNQ1 pot	KCNQ1 block	KCNK9 block	KCNK9 block conf	Kir2-1 spec	HEK293 Tl ctr
CCOC(=O)CC(NC(=O)CCS(=O)(=O)c1ccc2c(c1)n(C)c(=O)c(=O)n2C)c1ccc(C)cc1 (stereo unspecified)	i	-6.6	i	i	i	x	x	x
O=C(NCC[C@@H]1C[C@@H]2C=C[C@H]1C2)c1cc(COc2ccc(F)cc2F)on1	i	-8.1	i	i	-20.7*	40.0%*	i	37.5%*
CCCCc1c(C)nc2cc(-c3ccco3)[nH]n2c1=O	i	-6.6	i	i	i	x	x	x
O=C(COc1ccc(F)cc1Br)NCc1nnc2ccccn12	i	x	x	x	x	x	x	x
CC(=O)N(CCC(c1ccco1)C(C)C)Cc1ccc(OC(C)C)cc1 (stereo unspecified)	i	-16.3	i	i	-16.1*	37.0%*	i	43.0%*
CC(=O)Oc1ccc2c3c(c(=O)oc2c1C)CCCC3	i	0.2	i	i	i	x	x	x
O=[N+]([O-])c1ccc(N/N=C\c2cccn2-c2ccccc2)nc1	-9.78*	-11.7	i	i	-12*	65.0%*	i	61.5%*
CCOC(=O)CC1C(=O)NCCN1c1nc2ccc(C)cn2c(=O)c1/C=C1\SC(=S)N(CC(C)C)C1=O (stereo unspecified)	i	-18.9	i	8*	-9.87*	45.5%*	43.0%*	61.5%*
O=C(CC1C=Cc2ccccc2N1C(=O)c1ccccc1)c1ccccc1 (stereo unspecified)	i	-7.5	i	i	-13.4*	29.5%*	i	i
Cc1ccccc1N(CC(=O)NC1CCCCC1)C(=O)c1csnn1	i	-5.6	i	i	i	x	x	x
N#CCSc1nc2c(c(=O)n1Cc1ccco1)C1(CCCC1)Cc1ccccc1-2	i	-3.6	i	6*	-14.5*	54.5%*	i	33.0%*
Cc1cc(OCCn2nc(C(=O)O)c3ccccc3c2=O)ccc1C(C)C	i	-9.3	i	i	i	i	i	i
COc1cc(-c2csc(NC3CCCCC3)n2)cc(OC)c1OC	i	-11.8	i	i	i	i	i	i
Cc1noc(C)c1CSCC(=O)N(C)CC(=O)Nc1ccc(Cl)c(C(F)(F)F)c1	i	-14.7	i	i	-10.3*	51.5%*	i	24.0%*
CCOc1ccc(S(=O)(=O)Nc2cc(C)ccn2)c2ccccc12	i	-14.5	i	i	i	i	i	i
CCOC(=O)C1=C(C)N(C)C(=O)NC1c1c(C)nn(-c2ccc(C)cc2)c1Cl (stereo unspecified)	i	-11.8	i	i	i	i	i	i
Cc1ccc(C(=O)COC(=O)c2ccccc2NC(=O)c2ccccc2)cc1[N+](=O)[O-]	i	-4.8	i	i	-8.98*	49.0%*	i	36.5%*
CN1CCN(S(=O)(=O)c2ccc3c(c2)CC(=O)N3C)CC1	i	-6.8	i	i	-10.1*	35.0%*	i	i
S=c1[nH]nc(Cc2ccccc2)n1-c1cccc2ccccc12	i	-13.6	i	i	i	i	i	i
Cc1cc(C)nc(N=Nc2c(O)n(Cc3ccc(Cl)cc3)c3ccccc23)n1	i	-3.9	i	i	-18.2*	72.0%*	i	26.5%*
CCOC(=O)c1sc(-c2ccccc2)cc1NC(=O)Nc1ccccc1	i	-11.2	i	i	i	i	i	i
CCCCN1C(=O)/C(=C/C=C2\SCCN2C)SC1=S	i	-16.2	i	i	i	x	x	x
Cc1ccc2c(CN3CCN(Cc4ccccc4)CC3)cc(=O)oc2c1C	i	-6.8	i	i	i	i	i	i
COc1cc(C2SCC(=O)N2c2nnc(C34CC5CC(CC(C5)C3)C4)s2)cc(OC)c1OC (stereo unspecified)	i	-6.3	i	i	i	i	i	i
O=C(Nc1nnc(-c2ccc3c(c2)CCCC3)o1)c1ccc(Cl)cc1Cl	i	18.9*	52*	i	i	i	i	i
SMILES	KCNK3 block	hERG rescue	KCNQ1 pot	KCNQ1 block	KCNK9 block	KCNK9 block conf	Kir2-1 spec	HEK293 Tl ctr
O=C(c1ccccc1Br)N(Cc1ccccc1)c1ccccc1	i	-10.1	i	i	i	x	x	x
CC1CN(C(=O)c2ccccc2NS(=O)(=O)c2ccc(Cl)cc2)CC(C)O1 (stereo unspecified)	i	x	x	x	x	x	x	x
COc1ccc(OCC(=O)NC(=S)Nc2ccc3c4c(cccc24)CC3)cc1	i	2.1	i	i	i	i	i	i
Cn1nc(C(=O)OCC(=O)Nc2ccc(SC(F)F)cc2)c2ccccc2c1=O	i	x	x	x	x	x	x	x
Cc1ccc(S(=O)(=O)N(Cc2n[nH]c(=S)n2-c2ccccc2)c2ccccc2)cc1	i	-15.4	i	i	i	x	x	x
COc1ccc(-c2nc(SCc3ccccc3)n(S(C)(=O)=O)n2)cc1	i	-6.8	i	i	i	x	x	x
COCCNC(=O)CN(C(=O)Cn1nnc2ccccc21)c1ccc(C)c(F)c1	i	-14.3	i	i	i	i	i	i
Clc1ccc(-c2nnsc2SCc2ccccc2)cc1	i	-8.4	i	i	-10.6*	i	i	44.0%*
COc1ccc(NC(=O)COc2ccccc2F)cc1S(=O)(=O)N1CCCCC1	i	-13.5	i	i	-9.64*	i	i	i
S=C(N/N=C/c1ccc(Cl)c(Cl)c1)Nc1ccccc1Cl	i	-3.6	i	i	i	x	x	x
CN(C1CCCCC1)S(=O)(=O)c1cccc(C(=O)OCC(=O)NC2CCCc3ccccc32)c1 (stereo unspecified)	i	-3.9	i	i	-9.46*	55.5%*	i	i
COc1ccc(CNC(=O)Cn2cc(C)c(=O)[nH]c2=O)cc1	i	x	x	x	x	x	x	x
Cc1cc(C)n(C(=O)CNC(=O)c2cccc(F)c2)n1	i	-4.5	i	i	i	x	x	x
COC(=O)CNC(c1ccccc1)c1cc(Br)ccc1NC(=O)OCc1ccccc1 (stereo unspecified)	i	-4.5	i	i	-18.1*	74.0%*	i	63.5%*
CCOC(=O)c1cnn(-c2ccccc2)c1-n1cccc1C(=O)C(=O)Nc1ccccc1C(F)(F)F	i	-2.8	i	i	-13.5*	43.0%*	i	54.0%*
Cc1cc(Cl)ccc1NC(=S)NCc1ccc(Cl)cc1	i	-7.3	i	i	i	x	x	x
